Measured values from the RNAGym collection of RNA variant scans (doi:10.1038/nmeth.2970).

B1: NELF-E aptamer (parent)
chain: CCCAACGACUGCCGAGCGAGAUUACGCUUGAGCGCCCCACUGAGGAUGCCCACGGGCGAUUGGGGCACGG

Variants of: B1
Experiment: HiTS-RAP
Details: with NELF-E (Drosophila)
Summary of the method: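 Kd came from weighted Hill fits to the first binding curve, with intensities normalised to sequencing intensity and averaged per sequence, keeping only fits whose variance was below 1,000,000. That curve was imaged on an Illumina GAIIx flowcell, where sequenced aptamer DNA templates with a T7 promoter and ter site had been transcribed in situ by T7 RNA polymerase and halted by GST-Tus (30 minutes, 37°C). Before each image, clusters equilibrated for 30 minutes at room temperature with NELF-E-mOrange at 0.064 to 1000 nM in HEPES binding buffer.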
For G20U G54A, the Kd was 20.1 nM.
G20U G64A showed a Kd of 9.36 nM.
Variant G20U G65U has a Kd of 7.46 nM.
Variant G20U U22G has a Kd of 6.52 nM.
For G20U U23G, the Kd was 6.37 nM.
For G20U U28C, the Kd was 9.17 nM.
For G20U U29G, the Kd was 6.19 nM.
G20U U41G gave a Kd of 6.33 nM.
In the case of A21C, the Kd is reported as 5.33 nM.
In the case of A21G, the Kd is reported as 5.04 nM.
Work on A21G A24G yielded a Kd of 6.42 nM.
Variant A21G A46G has a Kd of 39.1 nM.
A21G A59U showed a Kd of 73 nM.
Variant A21G G64A has a Kd of 9.49 nM.
With A21G U22G the Kd was 5.72 nM.
Variant A21G U23G has a Kd of 6.71 nM.
A21G U28C was tested, and the Kd was 6.03 nM.
With A21G U29G the Kd was 5.79 nM.
In the case of A21G U41G, the Kd is reported as 6.21 nM.
A21U showed a Kd of 5.14 nM.
With A21U A24G the Kd was 5 nM.
For A21U A67G, the Kd was 5.54 nM.
A21U C25G showed a Kd of 6.57 nM.
For A21U U22G, the Kd was 5.31 nM.
Work on A21U U23G yielded a Kd of 6.73 nM.
In the case of A21U U29G, the Kd is reported as 5.33 nM.
For A21U U41G, the Kd was 5.38 nM.
U22A was tested, and the Kd was 5.46 nM.
U22A A24G gave a Kd of 7.66 nM.
U22A U23G gave a Kd of 5.34 nM.
For U22C, the Kd was 4.53 nM.
In the case of U22C A24G, the Kd is reported as 6.97 nM.
U22C C57U was tested, and the Kd was 2.92 nM.
U22C U23G was tested, and the Kd was 5 nM.
In the case of U22C U29G, the Kd is reported as 5.29 nM.
For U22C U41G, the Kd was 5.5 nM.
U22C U47A gave a Kd of 10.5 nM.
U22G showed a Kd of 4.92 nM.
U22G A24G showed a Kd of 5.62 nM.
U22G A24U showed a Kd of 7.45 nM.
In the case of U22G A31G, the Kd is reported as 6.63 nM.
Variant U22G A31U has a Kd of 5.65 nM.
U22G A39G was tested, and the Kd was 8.32 nM.
Variant U22G A39U has a Kd of 29.7 nM.
U22G A43G gave a Kd of 22.8 nM.
With U22G A43U the Kd was 56.4 nM.
For U22G A46G, the Kd was 35.8 nM.
With U22G A46U the Kd was 33 nM.
With U22G A52C the Kd was 6.52 nM.
U22G A52G gave a Kd of 4.99 nM.
U22G A52U showed a Kd of 17.5 nM.
In the case of U22G A59G, the Kd is reported as 76.4 nM.
For U22G A59U, the Kd was 97.1 nM.
In the case of U22G A67G, the Kd is reported as 5.48 nM.
U22G A67U showed a Kd of 7.3 nM.
U22G C25G showed a Kd of 5.5 nM.
U22G C25U showed a Kd of 6.29 nM.
U22G C27G showed a Kd of 8.09 nM.
For U22G C27U, the Kd was 4.34 nM.
U22G C33G was tested, and the Kd was 6.1 nM.
Variant U22G C33U has a Kd of 5.57 nM.
With U22G C35A the Kd was 7.18 nM.
For U22G C35G, the Kd was 6.38 nM.
Variant U22G C35U has a Kd of 11.6 nM.
For U22G C36A, the Kd was 10.1 nM.
U22G C36G was tested, and the Kd was 7.35 nM.
U22G C36U showed a Kd of 6.89 nM.
U22G C37A showed a Kd of 14.6 nM.
U22G C37G showed a Kd of 7.01 nM.
With U22G C37U the Kd was 12.7 nM.
Work on U22G C38U yielded a Kd of 8.32 nM.
With U22G C40G the Kd was 6.42 nM.
Variant U22G C40U has a Kd of 82.8 nM.
For U22G C49U, the Kd was 24.7 nM.
U22G C50A was tested, and the Kd was 19.3 nM.
U22G C50G showed a Kd of 7.97 nM.
U22G C50U showed a Kd of 12.9 nM.
U22G C51A gave a Kd of 8.46 nM.
U22G C51U gave a Kd of 7.12 nM.
U22G C53A gave a Kd of 4.91 nM.
U22G C53U showed a Kd of 4.04 nM.
Work on U22G C57U yielded a Kd of 6.19 nM.
Variant U22G C66A has a Kd of 4.13 nM.
Variant U22G C66U has a Kd of 5.67 nM.
U22G G26A was tested, and the Kd was 5.64 nM.
U22G G26U gave a Kd of 4.84 nM.
In the case of U22G G30A, the Kd is reported as 5.32 nM.
U22G G30U was tested, and the Kd was 6.56 nM.
For U22G G32A, the Kd was 4.39 nM.
U22G G32U gave a Kd of 4.59 nM.
Work on U22G G34A yielded a Kd of 8.31 nM.
With U22G G34U the Kd was 5.88 nM.
U22G G42A was tested, and the Kd was 49.8 nM.
U22G G44A showed a Kd of 17.5 nM.
With U22G G44U the Kd was 17.2 nM.
Work on U22G G45A yielded a Kd of 74.7 nM.
In the case of U22G G45U, the Kd is reported as 7.63 nM.
Work on U22G G48A yielded a Kd of 9.21 nM.
U22G G48U showed a Kd of 9.66 nM.
Work on U22G G54A yielded a Kd of 12.1 nM.
Variant U22G G54U has a Kd of 7.13 nM.
U22G G55A showed a Kd of 8.23 nM.
In the case of U22G G55C, the Kd is reported as 7.26 nM.
With U22G G55U the Kd was 7.97 nM.
For U22G G56A, the Kd was 8.77 nM.
Work on U22G G56U yielded a Kd of 5.99 nM.
In the case of U22G G58U, the Kd is reported as 10.5 nM.
U22G G62A gave a Kd of 18.2 nM.
Work on U22G G62U yielded a Kd of 10.4 nM.
In the case of U22G G63A, the Kd is reported as 14.9 nM.
U22G G63C showed a Kd of 39.6 nM.
U22G G63U gave a Kd of 14 nM.
For U22G G64A, the Kd was 8.7 nM.
Variant U22G G64C has a Kd of 6.91 nM.
For U22G G64U, the Kd was 6.37 nM.
U22G G65A showed a Kd of 5.12 nM.
U22G G65C showed a Kd of 13.4 nM.
Work on U22G G65U yielded a Kd of 6.22 nM.
U22G U23A gave a Kd of 6.19 nM.
Work on U22G U23C yielded a Kd of 4.62 nM.
U22G U23G showed a Kd of 6.17 nM.
For U22G U28A, the Kd was 5.81 nM.
With U22G U28C the Kd was 8.17 nM.
Work on U22G U28G yielded a Kd of 6.89 nM.
For U22G U29A, the Kd was 5.82 nM.
In the case of U22G U29C, the Kd is reported as 5.92 nM.
In the case of U22G U29G, the Kd is reported as 5.4 nM.
U22G U41A showed a Kd of 81.8 nM.
Work on U22G U41C yielded a Kd of 74.5 nM.
U22G U41G gave a Kd of 5.36 nM.
Variant U22G U47A has a Kd of 11.3 nM.
For U22G U47G, the Kd was 7.29 nM.
With U22G U60A the Kd was 9.43 nM.
U22G U60C showed a Kd of 10.8 nM.
U22G U60G gave a Kd of 7.18 nM.
Work on U22G U61A yielded a Kd of 29.9 nM.
U22G U61G showed a Kd of 9.56 nM.
In the case of U23A, the Kd is reported as 5.15 nM.
U23A A24G gave a Kd of 6.07 nM.
U23A U29G was tested, and the Kd was 5.75 nM.
Work on U23C yielded a Kd of 4.16 nM.
Work on U23C A24G yielded a Kd of 5.24 nM.
U23C U29G was tested, and the Kd was 4.34 nM.
U23G gave a Kd of 4.99 nM.
With U23G A24G the Kd was 5.97 nM.
U23G A24U showed a Kd of 6.08 nM.
Variant U23G A31G has a Kd of 6.72 nM.
Work on U23G A31U yielded a Kd of 6.53 nM.
U23G A39G was tested, and the Kd was 8.65 nM.
With U23G A39U the Kd was 24.8 nM.
U23G A43G was tested, and the Kd was 25.1 nM.
Work on U23G A43U yielded a Kd of 85.7 nM.
Variant U23G A46G has a Kd of 59.5 nM.
Variant U23G A46U has a Kd of 69.3 nM.
In the case of U23G A52G, the Kd is reported as 4.37 nM.
For U23G A52U, the Kd was 17.6 nM.
In the case of U23G A59G, the Kd is reported as 57.5 nM.
Work on U23G A67C yielded a Kd of 4.59 nM.
U23G A67G showed a Kd of 6.23 nM.
U23G A67U gave a Kd of 7.58 nM.
Variant U23G C25G has a Kd of 5.84 nM.
U23G C25U showed a Kd of 5.73 nM.
U23G C27U was tested, and the Kd was 4.59 nM.
Variant U23G C33A has a Kd of 5.51 nM.
In the case of U23G C33G, the Kd is reported as 8.04 nM.
U23G C33U was tested, and the Kd was 6.01 nM.
With U23G C35G the Kd was 7.07 nM.
